The full list was thinned out, with hits kept by preference.
HCT116 PTEN-null: growth suppressors of cells with PTEN tumor suppressor deletion; viability, % at 10 µM; 1.2% of 140,000 active; HCT116 PTEN-null viability, CellTiter-Glo, 60 h; stronger effect = lower value;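 active = viability at or below a set limit, 4 SD under the median of all tested compounds, cut at about 3.7% in these data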;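 also: PTEN knockout HCT116 line with beta catenin targeted HCT116 as companion control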
HCT116 bCat-KO: beta-catenin-lacking colon tumor cell growth suppression | HCT116 beta-catenin knockout viability, CellTiter-Glo, 60 h; stronger effect = lower value | viability, % at 10 µM | 1.5% of 140,000 active | AID 818;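 active = viability at or under a set limit, the compound median less 4 SD, cut at about 6% in these data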
HUVEC prolif 384: blocks proliferation of human endothelial cells. HUVEC proliferation, CellTiter-Glo luminescence, 72 h; stronger effect = lower value. viability, % at 10 µM (by protocol). 1.1% of 86,000 active. AID 648;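 active = viability at or below 30%; inactive = viability above 30%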
H69AR growth 86K: growth inhibitors of human H69AR lung tumor cells | H69AR lung tumor viability, ATP luminescence, 72 h; stronger effect = lower value | viability, % at 10 µM | 6% of 85,000 active;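 active = viability at or below 40%; inactive = viability above 40%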;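 also: multidrug resistant small cell line overexpressing MRP-1 efflux transporter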
Fibroblast inh: blocks proliferation of human lung fibroblasts; 1.1% of 85,000 active; LL 47 human lung fibroblast viability, ATP luminescence; stronger effect = lower value; viability, % at 10 µM;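 active = viability at or below 50% in the single dose screen; inactive = viability above 50%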;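 also: compound exposure lasted 72 h before the ATP readout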
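Material: human lung fibroblast line LL 47, low passage; Evaluation: viability percentage against median untreated-cell control; Buffer or medium: 15% FBS in IMEM; Incubation: 72 h compound exposure at 37 °C after overnight plating; Dosing: 0.1% DMSO in all compound wells; Measured by: CellTiter-Glo luminescence.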
Numbers stand for hits; - = inactive; . = no result shown.

SMILES	HCT116 PTEN-null	HCT116 bCat-KO	HUVEC prolif 384	H69AR growth 86K	Fibroblast inh
Nc1cccc(Nc2nc(OC(C(F)(F)F)C(F)(F)F)nc(OC(C(F)(F)F)C(F)(F)F)n2)c1	2.4	-	-	1.5	-
O=C1N=C(N2CCCC2)CN1c1ccccc1	-	-	.	.	.
CO/N=C/C(=N\Nc1ccc(OC)cc1)C(=O)c1ccc(OC)cc1	-	-	-	23.8	-
COc1ccccc1OCC(=O)N/N=C/C=C/c1ccc([N+](=O)[O-])o1	2.6	3.2	.	.	.
O=C(Nc1ccc(F)cc1)C(Sc1nc2ccccc2[nH]1)c1ccccc1 (stereo unspecified)	2.6	2.7	.	.	.
O=C(Nc1nc(-c2ccccc2)cs1)C1COc2ccccc2O1 (stereo unspecified)	-	-	-	-	-
COc1cc(C(=O)Oc2ccccc2/C=N/NC(=O)c2ccc(Cl)cc2Cl)cc(OC)c1OC	2.4	2.7	.	.	.
O=C(CS(=O)(=O)c1ccccc1)c1ccc2c(c1)OCCO2	-	-	-	-	-
COC(=O)c1ccc(NC(=O)C2CC2)o1	-	-	.	.	.
CCOc1ccc(S(=O)(=O)N2CCN(c3ccccc3)CC2)c2cccnc12	-	-	-	-	-
CC1=C(C(=O)OC(C)C)C(c2cncc(-c3ccc(F)cc3)c2)C(C#N)=C(N)O1 (stereo unspecified)	-	-	.	.	.
C=CCNC(=O)C1CC1(c1ccccc1)c1ccccc1 (stereo unspecified)	-	-	.	.	.
CC(=O)c1ccc(OCCCC(=O)NC2CCCc3ccccc32)cc1 (stereo unspecified)	-	-	.	.	.
CNC(=S)N/N=C1\C(=O)c2cccc3cccc1c23	1.2	2.6	-	13.4	46.0
CCN(CC)C(=S)SSC(=S)N(CC)CC	0.9	1.1	.	.	.
COc1ccccc1-c1nnc2n1N=C(c1ccc(O)c(O)c1)CS2	-	-	-	21.4	37.5
CCOC(=O)c1c(C)[nH]c(C(=O)CSc2nccc(C)n2)c1C	-	-	.	.	.
CCOC(=O)c1[nH]c2ccc(Br)cc2c1NC(=O)CCN1CCCC(C)(C)C1	-	-	.	.	.
CCCn1c2ccccc2c2nnc(SC(CC)C(=O)Nc3cc(C)on3)nc21 (stereo unspecified)	-	-	-	32	-
CC(C)COC(=O)c1cccc2c1-c1ccccc1/C2=N\O	-	-	-	-	-
CCOC(=O)c1[nH]c(C)c(C(=O)Nc2ccc(F)cc2)c1C	-	-	-	-	-
O=C(Nc1nnc(-c2ccccc2Cl)o1)c1nc2ccccc2s1	-	-	-	28	-
CC(C)NC(=S)Nc1ccc2nc3n(c(=O)c2c1)CCCCC3	-	-	.	.	.
COc1cc(C2=NOC(C(=O)NCc3ccco3)C2)cc(OC)c1OC (stereo unspecified)	-	-	-	25	-
COc1cccc2sc(Nc3nc(-c4cc5ccccc5oc4=O)cs3)nc12	-	-	.	.	.
SMILES	HCT116 PTEN-null	HCT116 bCat-KO	HUVEC prolif 384	H69AR growth 86K	Fibroblast inh
Cc1ccc(S(=O)(=O)NCCC(=O)Nc2cccc(Cl)c2)cc1	-	-	.	.	.
C[C@@H](NC(=O)c1coc(=O)c(Br)c1)c1ccccc1	-	-	-	3.7	-
COc1ccccc1CNC(=O)C1(c2ccc(Cl)cc2)CC1	-	-	.	.	.
Cc1ccc(Cl)cc1N1CCN(CC(O)COCc2ccco2)CC1 (stereo unspecified)	-	-	.	.	.
Cc1[nH]c2ccccc2c1C(=O)CSC(=S)N1CCCCC1	-	-	.	.	.
CCOc1ccc2ccccc2c1C(=O)N1CCN(c2ccccc2)CC1	-	-	-	15	-
Cc1cc(C)c(C(=O)COc2cccnc2[N+](=O)[O-])cc1C	-	-	-	1.1	-
COc1ccc(CCNC(=O)c2ccc3c(=O)n(Cc4ccco4)c(=S)[nH]c3c2)cc1OC	-	-	-	11	-
FC(F)(F)c1nc2ccccc2n2c(-c3ccc(Cl)cc3)nnc12	-	4.8	.	.	.
COCCCn1c(SCC(=O)Nc2ccc(C(=O)OC)cc2)nc2ccccc2c1=O	-	-	-	-	-
CN(C)C(=O)c1ccc(NC(=O)c2cccnc2)cc1	-	-	-	39	-
CC(C)C(=O)N1CCN(c2ccc(NC(=O)c3ccc4c(c3)OCCO4)cc2Cl)CC1	1.7	1.3	3.2	6.2	19
CCOC(=O)C(C(=O)Nc1ccccc1C)C1CCCCC1 (stereo unspecified)	-	-	-	-	-
Cc1cccc(C)c1NC(=O)C(=O)NCc1ccccn1	-	-	.	.	.
O=S(=O)(/C=C/c1ccccc1)n1cnc2ccccc21	-	-	-	20	-
CCc1cccc(NC(=O)CCCSc2nc3ccccc3[nH]2)c1	-	-	.	.	.
Cc1sc2ncnc(Sc3nnc4sc5ccccc5n34)c2c1C	-	-	-	35	-
CCOC(=O)N1CCC(Nc2nc3ccccc3n3nnnc23)CC1	-	-	-	-	-
COc1cccc(/C=N/n2c(N)nc3ccccc32)c1OC	-	-	-	-	-
CCOC(=O)CC(=O)CSc1nc(-c2ccccc2)cc(-c2ccccc2)c1C#N	-	-	.	.	.
O=C(CSc1cn(CCNC(=O)c2ccc3ccccc3c2)c2ccccc12)NCc1ccco1	-	-	-	9.6	-
Cc1ccc(NC(=O)CN(C)C(=O)COc2c(Cl)cc(Cl)c3ccc(C)nc23)cc1	-	-	.	.	.
COc1ccc(C(=O)Oc2c(CN3CCOCC3)cc(Cl)c3cccnc23)cc1OC	.	.	-	1.5	7.2
S=C(Nc1ccccc1)Nc1ccc(OCc2ccc(Cl)cc2Cl)cc1	-	-	.	.	.
COc1ccccc1C1Nc2cccc3cccc(c23)N1	-	-	-	-	-
SMILES	HCT116 PTEN-null	HCT116 bCat-KO	HUVEC prolif 384	H69AR growth 86K	Fibroblast inh
CC(NC(=O)N(Cc1ccccc1)Cc1ccc2c(c1)OCO2)(C(F)(F)F)C(F)(F)F	-	-	-	-	-
Cc1c(C(=O)OCC(C)C)[nH]c2c1C(=O)CC(c1ccco1)C2 (stereo unspecified)	-	-	-	17	-
Cc1ccc(C(C#N)c2ccc(C(=O)c3ccc(F)cc3)cc2)cc1 (stereo unspecified)	-	-	17	-	-
COc1ccc2[nH]c3nc(SCc4nnc(-c5ccccc5)o4)nnc3c2c1	-	-	-	9.3	-
C=CCNC(=S)NNc1nc2c(c(=O)[nH]1)C1(CCCCC1)Cc1ccccc1-2	-	-	.	.	.
O=C1CC(C(=O)Nc2cccc3ccccc23)C2(CCCC2)O1 (stereo unspecified)	-	-	-	-	-
Cc1ccc(O)c(-c2cc(C(=O)Nc3ccc(S(=O)(=O)N4CC(C)OC(C)C4)cc3)[nH]n2)c1 (stereo unspecified)	-	-	-	17	-
CCCOc1ccc2oc(=O)c3c(c2c1)CCCN3C(=O)CN1CCc2ccccc2C1	-	-	-	40	-
Cc1ccc(OC(=O)CCC(=O)NC(C)c2ccccc2)cc1 (stereo unspecified)	-	-	.	.	.
CC(C)(C)c1ccc(C(O)CCCN2CCC(C(O)(c3ccccc3)c3ccccc3)CC2)cc1 (stereo unspecified)	0.8	0.7	2.4	0.8	2.6

Compound activity (PubChem BioAssay)
